Screening results (PubChem BioAssay)
An excerpt weighted towards active compounds, which were near 4.1% of everything screened.
KCC2 mod – modulates chloride dependent transport by human KCC2; Q9H2X9; KCC2 cells, thallium flux FluoZin-2 fluorescence; B-score of Tl+ flux slope (higher = more flux/activation; lower = inhibition) at 10 µM; hit rate 2.2% among 190,000;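 active = thallium flux slope and its plate-corrected score both differing from the plate sample mean at a set confidence after two filtering rounds, in either direction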;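 also: slope of fluorescence scaled to starting intensity during 10 to 20 s after thallium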
KCNQ1 act – potentiators or activators of human KCNQ1 potassium channel | P51787 | CHO-K1 KCNQ1, thallium flux FluxOR fluorescence; hits give high values | B-score at 10 µM | hit rate 0.35% among 310,000;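 active = fluorescence ratio B-score, a plate-corrected score, at least three library SD, with initial intensity B-score within 5 SD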
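System: Stable KCNQ1 CHO-K1 line | Incubation: 90 min dye loading and 20 min compound exposure, both at room temperature | Measure: Ratio B score | Medium: Assay buffer for compound exposure, DMSO matched across wells | Compound dosing: Single-concentration screen | Probe or stimulus: K+/Tl+ depolarizing stimulus | Measured by: Kinetic FluxOR fluorescence, 10 s baseline plus 110 s post-stimulus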
KCNK9 inh – inhibitors of human KCNK9 two-pore domain potassium channel. hit rate 1.2% among 310,000. HEK293 KCNK9, FluxOR thallium flux fluorescence; hits give low values. B-score at 10 µM. Q9NPC2;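 active = ratio B-score over 3 SD below the library mean, with starting fluorescence within 5 SD of its mean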;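 also: negative B-score means less thallium flux so channel inhibition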
Target sequence (Q9NPC2 whole entry, looked up, the tested form may be a part): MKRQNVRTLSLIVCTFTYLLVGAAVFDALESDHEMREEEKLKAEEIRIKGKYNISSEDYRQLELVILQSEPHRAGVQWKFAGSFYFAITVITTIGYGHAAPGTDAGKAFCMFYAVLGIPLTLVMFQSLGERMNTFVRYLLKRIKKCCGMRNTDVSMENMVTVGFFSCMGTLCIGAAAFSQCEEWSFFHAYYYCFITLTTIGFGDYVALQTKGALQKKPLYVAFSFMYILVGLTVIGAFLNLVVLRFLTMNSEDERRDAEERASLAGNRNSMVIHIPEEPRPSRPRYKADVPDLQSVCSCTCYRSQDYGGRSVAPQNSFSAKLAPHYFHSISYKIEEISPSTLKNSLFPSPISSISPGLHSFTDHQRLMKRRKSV
hERG protect – compounds protecting human hERG from proarrhythmic drug block. activation (rescue from dofetilide block), less the hit threshold, % at 10 µM. CHO-hERG, FluxOR thallium flux, dofetilide IC70 present. hit rate 0.51% among 310,000. AID 1511;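 active = activation above the mean of controls blocked by dofetilide plus 5 SD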;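 also: thallium influx through hERG after potassium depolarization seen as dye fluorescence rise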
KCNK3 inh – human KCNK3 channel inhibition, primary screen. CHO-KCNK3 thallium flux, FluxOR fluorescence; hits give low values. B-score at 10 µM. hit rate 0.84% among 340,000;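 active = B-score under library mean minus 4 SD, starting fluorescence ratio at most library mean plus 5 SD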;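 also: more negative B-score means stronger inhibition of thallium flux through KCNK3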
Target sequence (O14649 whole entry, looked up): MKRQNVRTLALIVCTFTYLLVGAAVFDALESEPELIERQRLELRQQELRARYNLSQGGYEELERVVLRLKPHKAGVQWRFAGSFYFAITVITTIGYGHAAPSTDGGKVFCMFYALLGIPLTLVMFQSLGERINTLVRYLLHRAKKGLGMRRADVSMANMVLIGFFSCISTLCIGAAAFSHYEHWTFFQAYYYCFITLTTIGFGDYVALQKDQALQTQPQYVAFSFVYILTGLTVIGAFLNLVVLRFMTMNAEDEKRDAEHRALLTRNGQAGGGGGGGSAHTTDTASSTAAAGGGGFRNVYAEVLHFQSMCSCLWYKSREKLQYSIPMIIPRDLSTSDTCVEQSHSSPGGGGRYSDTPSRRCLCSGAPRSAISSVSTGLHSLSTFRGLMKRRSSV
KCNQ1 block – human KCNQ1 channel inhibition | P51787 | CHO-K1 KCNQ1, FluxOR thallium flux fluorescence; hits give high values | B-score at 10 µM | hit rate 1.3% among 310,000 | AID 2642;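 active = compounds whose thallium flux B-score, printed positive for inhibition, exceeds three library SD while starting fluorescence stays within three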;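 also: channel opened by potassium depolarization with thallium stimulus after 20 min compound exposure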
KCNK9 block conf – confirmation of human KCNK9 potassium channel inhibitors. shares compounds with KCNK9 inh. HEK293 KCNK9 cells, FluxOR thallium flux fluorescence. inhibition, % at 10 µM. hit rate 43% among 4,900;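 active = thallium signal inhibited by more than 5 SD of the compound-free buffer control wells, on both duplicate plates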
Kir2-1 spec – tests whether KCNK9 modulators also affect mouse Kir2.1 | shares compounds with KCNK9 inh | Kir2.1 cells, FluxOR thallium flux fluorescence | inhibition, % at 10 µM | hit rate 4% among 4,900;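 active = thallium signal drop more than 5 SD beyond the mean of the no-compound control wells, seen in both duplicate plates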;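 also: signal is fluorescence rise after thallium addition divided by baseline fluorescence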
KCNK9 uninduced – non-induced cell nonspecific activity of KCNK9 modulators; hit rate 40% among 4,900; non-induced KCNK9-HEK293, FluxOR thallium flux; shares compounds with KCNK9 inh; inhibition, % at 10 µM; AID 492997;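 active = thallium signal drop beyond 5 SD of the untreated control mean, on both duplicate plates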
Of the large screens only hits and unclear results are named; the others gave an inactive call (follow-up assays come after a bar, where shown).

Cc1ccc(OCCn2cnc3cc([N+](=O)[O-])ccc3c2=O)cc1	none | KCNK9 block conf inactive | Kir2-1 spec inactive | KCNK9 uninduced inactive
O=C(CN1c2ccccc2S(=O)(=O)c2ccccc21)Nc1ccccc1F	none (no result: KCC2 mod)
Cc1cc(C(=O)Cn2nc(C(=O)O)c3ccccc3c2=O)c(C)n1-c1ccc(OC(F)F)cc1	none | KCNK9 block conf inactive | Kir2-1 spec inactive | KCNK9 uninduced inactive
CCN(CC)C(=O)COc1ccc(N(C)S(=O)(=O)c2ccc(NC(C)=O)cc2)cc1	none
Cc1cc(N/C(=N\S(=O)(=O)c2ccc(F)cc2F)c2ccccc2)no1	none
Nc1c(S(=O)(=O)c2cccs2)c2nc3ccccc3nc2n1Cc1ccc2c(c1)OCO2	KCNK9 inh -12 | KCNK9 block conf 32% | Kir2-1 spec inactive | KCNK9 uninduced 40%
N#C/C(=C/c1ccc(N2CCCCCC2)o1)c1ccc(Cl)cc1	KCNK9 inh -10.4, KCNQ1 block 7 (no result: KCC2 mod) | KCNK9 block conf 60.0% | Kir2-1 spec inactive | KCNK9 uninduced 78.0%
COc1cc(NC(=O)COc2cc(O)c3c(c2)OC(C)(C)CC3=O)cc(OC)c1	none (no result: KCC2 mod)
COc1ccc(CCCc2nnc(SCC(=O)Nc3cccc(C)c3)o2)cc1	none | KCNK9 block conf inactive | Kir2-1 spec inactive | KCNK9 uninduced inactive
O=C(N/N=C\c1ccc(F)cc1)c1ccc(Cn2cc(Br)c([N+](=O)[O-])n2)o1	KCNK9 inh -11.7 | KCNK9 block conf 50.5% | Kir2-1 spec inactive | KCNK9 uninduced inactive
Cc1ccc(C2NC(c3ccc(C)cc3)C(C)C(=NO)C2C)cc1 (centres undefined)	none (no result: KCC2 mod) | KCNK9 block conf inactive | Kir2-1 spec inactive | KCNK9 uninduced inactive
Cn1nnnc1SCc1ccc(C(=O)Nc2nccs2)cc1	none (no result: KCC2 mod)
N#CC(c1ccccc1O)N1N=C(c2ccccc2)CC1c1ccccc1 (centres undefined)	KCNK9 inh -10, KCNQ1 block 12 | KCNK9 block conf 40% | Kir2-1 spec inactive | KCNK9 uninduced 47%
CN(C)CCNc1ncnc2c1sc1nc(N3CCCC3)c3c(c12)CC(C)(C)OC3	none
CC(C)(C)c1ccc(CN2N=C(/C=C/c3ccccc3)CCC2=O)cc1	none | KCNK9 block conf inactive | Kir2-1 spec inactive | KCNK9 uninduced inactive
O=C(Nc1ccc(Br)cc1Br)c1cccc2c1C(=O)N(C1CCCCC1)C2	KCNK9 inh -17.7 (no result: KCC2 mod) | KCNK9 block conf 49.5% | Kir2-1 spec inactive | KCNK9 uninduced 33.0%
CCOc1ccccc1CNC(=O)c1ccc2c(c1)N(CC)CCS2	none (no result: KCC2 mod)
CN(C(=O)c1cccc(NC(=O)Cc2cccc(NC(=O)C3CCCN(C(=O)c4ccccc4)C3)c2)c1)C1CC1 (centres undefined)	none (no result: KCC2 mod, KCNQ1 act, KCNK9 inh, hERG protect, KCNQ1 block)
COCCn1c(C)cc(/C=C(\C#N)C(=O)OCC(=O)N(C)c2c(N)n(Cc3ccccc3)c(=O)[nH]c2=O)c1C	none (no result: KCC2 mod)
CCCNC(=O)c1c(N)n(-c2ccc3c(c2)OCO3)c2nc3ccccc3nc12	none
CC(C)C(=O)Nc1c(-c2ccccc2Cl)c(=O)c2ccccc2n1C	none (no result: KCC2 mod)
Cc1nn(C)c(C(=O)NNC(=S)Nc2ccc(F)cc2)c1[N+](=O)[O-]	none
CSc1ncccc1C(=O)N1CCCC(C(=O)c2ccc3ccccc3c2)C1 (centres undefined)	none (no result: KCC2 mod) | KCNK9 block conf inactive | Kir2-1 spec inactive | KCNK9 uninduced inactive
Cc1ccccc1NC(=O)COC(=O)c1c(-c2ccccc2)noc1C	none (no result: KCC2 mod, KCNQ1 act, KCNK9 inh, hERG protect, KCNQ1 block)
CN(Cc1cccs1)C(=O)c1ccc(Cl)c(S(=O)(=O)N2CCCCCC2)c1	none (no result: KCC2 mod, KCNQ1 act, KCNK9 inh, hERG protect, KCNQ1 block)
CC(C)(C)c1cc(OC(=O)C2CCCC2)ccc1O	KCNK9 inh -8.2 (no result: KCC2 mod) | KCNK9 block conf 58% | Kir2-1 spec inactive | KCNK9 uninduced inactive
O=C(c1ccc(F)cc1)N1CCCC(c2ccccc2)C1 (centres undefined)	KCNK9 inh -8.75 | KCNK9 block conf 36.0% | Kir2-1 spec inactive | KCNK9 uninduced inactive
Cc1ccc(CCNC(=O)CSCc2ccc(F)cc2)cc1	none (no result: KCC2 mod) | KCNK9 block conf inactive | Kir2-1 spec inactive | KCNK9 uninduced inactive
O=C(N/N=C/c1ccc([N+](=O)[O-])o1)c1ccccc1NS(=O)(=O)c1cccs1	none (no result: KCC2 mod)
Cc1ccc(C(=O)Nc2ccccc2C(=O)O)cc1S(=O)(=O)Nc1ccc(Br)cc1	KCNQ1 block 6 (no result: KCC2 mod) | KCNK9 block conf inactive | Kir2-1 spec inactive | KCNK9 uninduced inactive
O=C(O)Cc1ccc(S(=O)(=O)N2CCCC2)s1	none (no result: KCC2 mod, KCNQ1 act, KCNK9 inh, hERG protect, KCNQ1 block)
CCn1c(C)[n+](Cc2ccccc2)c2ccc(Cl)cc21	none
COc1ccccc1CNC(=O)COC(=O)C1CCN(S(=O)(=O)c2c(Cl)cccc2Cl)CC1	none (no result: KCC2 mod, KCNQ1 act, KCNK9 inh, hERG protect, KCNQ1 block)
O=S(=O)(N1CCCCC1)n1c(Cc2ccccc2)nc2ccccc21	KCNK9 inh -20.7 | KCNK9 block conf 76.0% | Kir2-1 spec inactive | KCNK9 uninduced 42.0%
CCCC(=O)Nc1nc2ccc(OCC)cc2s1	none
CC12CCC(C(=O)NCCc3ccccc3)(OC1=O)C2(C)C (centres undefined)	none | KCNK9 block conf inactive | Kir2-1 spec inactive | KCNK9 uninduced inactive
CC1CCCCC12NC(=O)N(CC(=O)NCCc1ccc(S(N)(=O)=O)cc1)C2=O (centres undefined)	none (no result: KCC2 mod, KCNQ1 act, KCNK9 inh, hERG protect, KCNQ1 block)
Cc1[nH]n(C(N)=S)c(=O)c1N=Nc1cccc([N+](=O)[O-])c1C	none (no result: KCC2 mod) | KCNK9 block conf inactive | Kir2-1 spec inactive | KCNK9 uninduced inactive
CCN(CC)S(=O)(=O)c1ccc(C)c(NC(=S)NC2CCCCC2)c1	none | KCNK9 block conf inactive | Kir2-1 spec inactive | KCNK9 uninduced inactive
CCOC(=O)c1c(C)[nH]c(C(=O)Cn2c(=O)c3c(ncn3CC)n(Cc3ccccc3)c2=O)c1C	none | KCNK9 block conf inactive | Kir2-1 spec inactive | KCNK9 uninduced inactive
CCOC(=O)C1CCCN(Cc2cc(=O)oc3cc(C)c(C)cc23)C1 (centres undefined)	none | KCNK9 block conf inactive | Kir2-1 spec inactive | KCNK9 uninduced inactive
N/C(=N\OC(=O)c1cccc(Cn2cc(C(F)(F)F)ccc2=O)c1)c1ccc(Cl)cc1	KCNK9 inh -12 | KCNK9 block conf 46% | Kir2-1 spec inactive | KCNK9 uninduced inactive
COc1cc(OC)nc(Oc2ccccc2C(=O)Oc2ccc(Cl)cc2)n1	KCNK9 inh -8.98 | KCNK9 block conf 44.5% | Kir2-1 spec inactive | KCNK9 uninduced 39.0%
COc1ccccc1CC(=O)Nc1nc(-c2ccc(F)c(F)c2)cs1	KCNK9 inh -17.1 (no result: KCC2 mod) | KCNK9 block conf inactive | Kir2-1 spec inactive | KCNK9 uninduced 39.0%
CC(C)[C@H](NC(=O)c1cccc(S(=O)(=O)N2CCOCC2)c1)C(=O)OCC(=O)Nc1cccc(Br)c1	none (no result: KCC2 mod, KCNQ1 act, KCNK9 inh, hERG protect, KCNQ1 block)
CCCc1cc(=O)oc2cc(C)cc(OC(C)C(=O)NCc3ccccn3)c12 (centres undefined)	none (no result: KCC2 mod)
CCc1ccccc1NC(=O)/C(C#N)=C/c1ccc(Sc2ccccc2)o1	KCNK9 inh -14 | KCNK9 block conf 53% | Kir2-1 spec inactive | KCNK9 uninduced 51%
